1 compound from ChEMBL document CHEMBL3526154, “Metabolism, pharmacokinetics, tissue distribution, and stability studies of the prodrug analog of an anti-hepatitis B virus dinucleoside phosphorothioate” (Drug Metab Dispos, 2012) can be followed below.

Common to all, as to type: ADME, organism-based
Holding throughout (settings): in vivo

Data set [1] can be described thus: Drug excretion in male Sprague-Dawley rat feces at 10 mg/kg, po administered as single dose measured at 0 to 1 hr post-dose by liquid scintillation counting analysis. Set-up: dose 10 mg/kg, route oral. The procedure, abridged:
(§1)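 Single [³⁵S]-prodrug dose to rats, i.v. tail-vein bolus (PEG 400/saline vehicle) or oral gavage (citric acid buffer pH 2.5), 5 ml/kg. Urine and feces collected ~1, 4 and 24 h postdose. Radioactivity counted by liquid scintillation and expressed as % of administered dose. Mean and S.D. from nine rats per sex.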

Data set [2] is described as follows: Drug excretion in male Sprague-Dawley rat feces at 10 mg/kg, po administered as single dose measured at 1 to 4 hrs post-dose by liquid scintillation counting analysis. Set-up: dose 10 mg/kg, route oral. Put shortly: as §1
Data set [3] can be described thus: Drug excretion in male Sprague-Dawley rat feces at 10 mg/kg, iv administered as bolus dose measured at 1 to 4 hrs post-dose by liquid scintillation counting analysis. Set-up: dose 10 mg/kg, route intravenous. Put shortly: as §1
Data set [4] relates to Lung. The data set is described as follows: Drug uptake in Sprague-Dawley rat lung at 10 mg/kg, iv administered as bolus dose measured at 1 to 24 hrs post-dose by liquid scintillation counting analysis. Set-up: dose 10 mg/kg, route intravenous. Put shortly: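 [35S]-labelled prodrug given once to rats, iv bolus via tail vein (25% PEG 400/75% saline) or oral gavage (0.05 M citric acid buffer, pH 2.5), 5 ml/kg. Rats euthanised at 1, 4 or 24 h. Liver, lung, kidney, heart, brain, spleen, tail and retro-orbital plasma were collected. Samples were homogenised and solubilised, and radioactivity was counted by liquid scintillation. Values are µg-equivalent/ml or g and % of dose.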

Data set [5] can be described thus: Drug excretion in female Sprague-Dawley rat feces at 10 mg/kg, po administered as single dose measured at 4 to 24 hrs post-dose by liquid scintillation counting analysis. Set-up: dose 10 mg/kg, route oral. Put shortly: as §1
A short description of data set [6]: Drug excretion in female Sprague-Dawley rat feces at 10 mg/kg, iv administered as bolus dose measured at 0 to 24 hrs post-dose by liquid scintillation counting analysis. Set-up: dose 10 mg/kg, route intravenous. Put shortly:
as §1

The structures appear in SMILES notation.

In the case of `CO[C@@H]1[C@H](OP(=O)(OC[C@H]2O[C@@H](n3cnc4c(N)ncnc43)C[C@@H]2O)[35S]COC(=O)OC(C)C)[C@@H](CO)O[C@H]1n1ccc(=O)[nH]c1=O` (stereo partly specified), the Drug excretion in data set [1] came out at 0.01%; in data set [2], 0.01%; in data set [3], 0.01%; in data set [5] it was 2.68%; in data set [6], 9.44%. Also, in data set [4], the Drug uptake entry is recorded as “Active”.
